Assay outcomes as filed in PubChem.
Only some compounds are listed: those with a hit (about 9.6% of all), similar ones and a draw of the others.
HCT116 PTEN-null – suppresses growth of cells with PTEN deletion; viability, % at 10 µM; HCT116 PTEN-null viability, CellTiter-Glo, 60 h; stronger effect = lower value; AID 827; 140,000 compounds, 1.2% hits;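 active = viability at or below a set limit, 4 SD under the median of all tested compounds, cut at about 3.7% in these data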;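 also: PTEN knockout HCT116 line with beta catenin targeted HCT116 as companion control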
TNAP inh hi DEA – blocks human TNAP under high phosphate acceptor concentration; AID 1135; P05186; 200,000 compounds, 0.03% hits; purified TNAP, CDP-star luminescence, 1 M DEA; inhibition, % at 20 µM;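 active = over 50% inhibition of tissue-nonspecific alkaline phosphatase at 20 µM in the single-dose screen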
Target sequence (P05186 whole entry, looked up): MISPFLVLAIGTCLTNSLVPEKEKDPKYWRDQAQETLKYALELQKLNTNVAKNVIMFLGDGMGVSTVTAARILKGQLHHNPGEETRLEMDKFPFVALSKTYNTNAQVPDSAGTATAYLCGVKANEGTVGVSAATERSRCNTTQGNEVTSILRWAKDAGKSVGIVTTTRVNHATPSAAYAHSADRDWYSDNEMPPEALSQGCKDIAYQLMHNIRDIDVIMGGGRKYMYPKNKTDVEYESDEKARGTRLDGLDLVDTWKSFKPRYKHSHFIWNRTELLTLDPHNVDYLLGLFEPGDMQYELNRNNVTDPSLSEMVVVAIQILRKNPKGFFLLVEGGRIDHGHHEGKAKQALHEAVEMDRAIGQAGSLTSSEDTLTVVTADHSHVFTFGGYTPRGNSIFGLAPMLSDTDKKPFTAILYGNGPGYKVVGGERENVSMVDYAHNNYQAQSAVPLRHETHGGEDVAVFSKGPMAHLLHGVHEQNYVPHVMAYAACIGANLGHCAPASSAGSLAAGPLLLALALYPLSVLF
TNAP act hiacc – activators of human TNAP at high phosphate acceptor concentration; activation factor at 20 µM; P05186; 200,000 tested, under 10 active; AID 1136; purified TNAP, CDP-star luminescence, 1 M DEA, 30 min; stronger effect = higher value; 0 = EDTA background, 1 = DMSO-only activity;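 active = activation factor at least 2 at 20 µM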
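Control set: EDTA negative control, DMSO positive control / Assay system: human TNAP / Quantity: TNAP 1/800 final / Evaluation: TNAP activation factor scaled between EDTA and DMSO control wells / Measured by: luminescent substrate turnover signal / Compound dosing: one dose, 20 µM / Times: 30 min enzyme reaction at room temperature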
bCat KO growth – beta-catenin-lacking colon tumor cell growth suppression; HCT116 beta-catenin knockout viability, CellTiter-Glo, 60 h; stronger effect = lower value; viability, % at 10 µM; 140,000 compounds, 1.5% hits; AID 818;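 active = viability at or under a set limit, the compound median less 4 SD, cut at about 6% in these data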
Lmaj promast – Leishmania major promastigote growth inhibition. inhibition, % at 10 µM. 200,000 compounds, 9% hits. Leishmania major promastigotes, resazurin fluorescence viability; in the data active = inhibition above about 50%;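 also: promastigotes grown with compound for 44 hours at 28 °C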
TNAP inh noacc – TNAP (human) inhibition, acceptor-free conditions; P05186; purified TNAP, CDP-star luminescence, 30 min; inhibition, % at 20 µM; 200,000 compounds, 0.26% hits; AID 1012;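 active = tissue-nonspecific alkaline phosphatase inhibition above about 50% at 20 µM in the single-dose screen, limit read from the data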
Hits are given with their value; – = inactive; · = no result given.

SMILES | HCT116 PTEN-null | TNAP inh hi DEA | TNAP act hiacc | bCat KO growth | Lmaj promast | TNAP inh noacc
COc1ccccc1CN(Cc1nc2ccccc2c(=O)[nH]1)S(=O)(=O)c1ccc2ccccc2c1 | – | – | – | – | 89.7 | –
CCN(c1ccccc1)S(=O)(=O)c1ccc(OC)c(NC(=O)Cn2cnc3c2c(=O)n(C)c(=O)n3C)c1 | · | – | – | · | 61 | –
CSc1ccc(/C=N/NC(=O)c2ccc(O)cc2)cc1 | – | – | – | – | 96 | –
CCN(CC)CCCn1c(C)cc2c(c1=O)C(c1cccc(Cl)c1)C(C#N)=C(N)O2 (stereo unspecified) | – | – | – | – | 67 | –
O=C(COC(=O)/C=C/c1nc2ccccc2s1)Nc1cccc2ccccc12 | – | – | – | – | – | –
Cc1ccc(C)c(NC(=O)CSc2nnc(-c3n[nH]c4ccccc34)o2)c1 | – | – | – | – | 59.8 | –
O=C(CCn1c(=O)[nH]c2ccccc2c1=O)N1CCN(c2cccc(C(F)(F)F)c2)CC1 | – | – | – | – | – | –
O=C(CNC(=O)c1cccc(F)c1)N/N=C/c1ccc(O)c([N+](=O)[O-])c1 | – | – | – | – | – | –
Cc1ccc(NCC(=O)N/N=C\c2ccc([N+](=O)[O-])o2)cc1 | – | – | – | 5.8 | 100 | –
CCN(CC(O)CON=C1c2ccccc2-c2ccccc21)S(=O)(=O)c1ccc(Cl)cc1 (stereo unspecified) | – | – | – | – | 100 | –
Cc1ccc(NC(=O)c2ccccc2Cl)c(Cl)c1 | – | – | – | – | – | –
COC(=O)c1cc(OC)c(OC)cc1NC(=S)N1CCC(C(N)=O)CC1 | – | – | – | – | – | –
Cc1ccc(/C=N\NC(=O)C2CN(S(=O)(=O)c3ccccc3)CCN2S(=O)(=O)c2ccccc2)cc1 (stereo unspecified) | – | – | – | – | – | –
NC(=O)c1cnn(-c2cc(Oc3ccccc3)ncn2)c1N | · | – | – | · | – | –
CCOC(=O)C1CCN(CCC(=O)Nc2cccc(Cl)c2)CC1 | – | – | – | – | 93 | –
Cc1ccc(CNc2ccc(S(=O)(=O)N3CCOCC3)cc2[N+](=O)[O-])cc1 | – | – | – | – | – | –
CC(=O)C1CCN(Cc2ccccc2)CC1 | – | – | – | – | – | –
Cc1[nH]n(-c2nc(-c3ccccc3F)cc(=O)[nH]2)c(=O)c1CCO | · | – | – | · | – | –
Cc1nc(NC(=O)CSc2ccccc2N)sc1C | – | – | – | – | – | –
COc1ccccc1-n1c(-c2cccnc2)n[nH]c1=S | – | – | – | – | – | –
Cc1ccc(S(=O)(=O)N(CC(=O)N2CCN(c3ccccc3F)CC2)C2CCCCC2)cc1 | – | – | – | – | 96.8 | –
COc1cccc(CC(Cc2nc3ccccc3[nH]2)c2nc3ccccc3[nH]2)c1 (stereo unspecified) | · | – | – | · | 69 | –
COc1cc(/C=C/C(=O)OCC(=O)Nc2ccc(S(=O)(=O)N3CCCC3)cc2)ccc1O | – | – | – | – | – | –
O=C(CCc1ccc(Oc2cc([N+](=O)[O-])cc([N+](=O)[O-])c2)cc1)NC1CCCC1 | – | – | – | – | 99 | –
COc1ccc2nc(Nc3nc(CSc4nc5ccccc5[nH]4)cc(=O)[nH]3)nc(C)c2c1 | – | – | – | 6.1 | 100 | –
SMILES | HCT116 PTEN-null | TNAP inh hi DEA | TNAP act hiacc | bCat KO growth | Lmaj promast | TNAP inh noacc
CC(=O)N1CCCN(Cc2cn(-c3cc(C)ccc3C)nc2-c2ccccc2)CC1 | · | – | – | · | – | –
COc1ccc2nc(SCCN(C)C)[nH]c2c1 | · | – | – | · | – | –
COc1ccc(-c2noc(CSc3nnc(CCc4ccccc4)n3-c3ccccc3)n2)cc1OC | – | – | – | – | 72 | –
COc1ccc(C2N(Cc3ccccc3)CCN2Cc2ccccc2)cc1[N+](=O)[O-] | · | – | – | · | – | –
CCOc1ccc(C(=O)NCC(=O)OCC(=O)N2CCCC2)cc1 | · | – | – | · | – | –
COc1ccccc1NS(=O)(=O)c1cc(NC(=O)CCC2CCCC2)ccc1N1CCOCC1 | · | – | – | · | 99 | –
COc1ccc(/C(O)=C/c2nc3ccc(C(=O)NCCc4cccc(C)c4)cc3[nH]c2=O)cc1OC | 1.5 | – | – | 2.0 | – | –
O=C(N/N=C/c1ccccc1[N+](=O)[O-])C(=O)N1CCCC1 | · | – | – | · | – | –
NS(=O)(=O)c1ccc(CCNCc2cc(Br)ccc2OCc2ccccc2)cc1 | – | – | – | – | 55 | –
Cc1cccc(N2CCN(C(=O)c3ccc(CS(=O)(=O)c4ccccc4C)o3)CC2C)c1 (stereo unspecified) | – | – | – | – | 58.9 | –
O=C(COc1ccc(Br)cc1Cl)NC(=O)Nc1ccc2c(c1)OCCO2 | · | – | – | · | – | –
CCCNC(=O)c1ccc(CN2CCc3ccccc3C2)cc1 | – | – | – | – | 55.6 | –
CCn1c(SCC(=O)Nc2nc(-c3ccc(C)cc3)cs2)nnc1-c1ccccc1O | – | – | – | – | 100 | –
O=C(CSc1ncccc1C(=O)O)NC12CC3CC(CC(C3)C1)C2 | · | – | – | · | – | –
O=C1CC(C(=O)Nc2cccc(F)c2)n2ncnc2N1 (stereo unspecified) | · | – | – | · | – | –
COc1ccc(C2(O)CCN(CCCCOc3ccccc3)CC2)cc1 | – | – | – | – | 95 | –
CCn1ccnc1CN(C)Cc1cn(-c2ccc(C)cc2)nc1-c1cccc(C)c1 | · | – | – | · | 78 | –
CCc1ccc(OC2=NS(=O)(=O)c3ccccc32)cc1 | · | – | – | · | – | –
COc1ccccc1C(=O)NCC(=O)N/N=C/c1cc(Br)ccc1OCc1ccccc1 | – | – | – | – | – | –
OCCNCCCOc1ccc(Cl)cc1Br | – | – | – | – | 87 | –
c1ccc(CNc2nc(-c3cccs3)nc3ccccc23)nc1 | · | – | – | · | 78 | –
O=C1C2C3c4ccccc4C(c4ccccc43)C2C(=O)N1/N=C/c1cccc(O)c1 (stereo unspecified) | – | – | – | – | 97 | –
Cc1[nH]n(-c2ccccc2)c(=O)c1C(C[N+](=O)[O-])c1ccc(Br)cc1 (stereo unspecified) | – | – | – | – | 100 | –
CC1CCc2cc(F)ccc2N1C(=O)CSc1nnc2c(n1)[nH]c1ccccc12 (stereo unspecified) | – | – | – | – | – | –
O=C(COc1ccccc1Cl)NCCCN1CCOCC1 | – | – | – | – | 80 | –
SMILES | HCT116 PTEN-null | TNAP inh hi DEA | TNAP act hiacc | bCat KO growth | Lmaj promast | TNAP inh noacc
CCCSc1nnc(-c2cccc(S(=O)(=O)N(C)C)c2)n1-c1cc(OC)ccc1OC | – | – | – | – | 52.7 | –
Cn1c(=O)oc2cc(S(=O)(=O)N3CCCc4ccccc43)ccc21 | – | – | – | – | – | –
COC(=O)C1=C(C)NC2=C(C(=O)CC(C)(C)C2)C1c1ccccn1 (stereo unspecified) | – | – | – | – | – | –
FC(F)c1nc2ccccc2[nH]1 | · | – | – | · | – | –
COc1cccc(CNC(=O)CCC2CCCN(Cc3cc4ccccc4o3)C2)c1 (stereo unspecified) | · | – | – | · | 80 | –
Cc1ccc(C(=O)Nc2ccccc2C(=O)NCc2ccco2)cc1S(=O)(=O)N1CCCCC1 | – | – | – | – | 62 | –
COc1ccc(-c2nnc(SCCC(=O)O)n2-c2ccccc2)cc1 | – | – | – | – | – | –
